Test results from ChEMBL document CHEMBL1687701, “Discovery of N-Aryl Piperazines as Selective mGlu(5) Potentiators with Efficacy in a Rodent Model Predictive of Anti-Psychotic Activity” (ACS Med Chem Lett, 2010).
pEC50, pIC50: −log10 of the molar value. Each block holds one compound with its values, some of them ahead of it. Calls of active or inactive are those of the source. The calls are words filed in the database; no cut-off is given here.

Columns and labels:
[1] = target: Metabotropic glutamate receptor 5 (Rattus norvegicus) (UniProt P31424); test: Positive allosteric modulation at rat mGluR5 receptor expressed in HEK293 cells assessed as glutamate-induced calcium fluorescence at 30 uM by Fluo-4/AM dye-based fluorescence assay in relative to glutamate; format: functional, cell-based
Metabotropic glutamate receptor 5 (Rattus norvegicus), sequence (P31424 21-1203 limits assumed): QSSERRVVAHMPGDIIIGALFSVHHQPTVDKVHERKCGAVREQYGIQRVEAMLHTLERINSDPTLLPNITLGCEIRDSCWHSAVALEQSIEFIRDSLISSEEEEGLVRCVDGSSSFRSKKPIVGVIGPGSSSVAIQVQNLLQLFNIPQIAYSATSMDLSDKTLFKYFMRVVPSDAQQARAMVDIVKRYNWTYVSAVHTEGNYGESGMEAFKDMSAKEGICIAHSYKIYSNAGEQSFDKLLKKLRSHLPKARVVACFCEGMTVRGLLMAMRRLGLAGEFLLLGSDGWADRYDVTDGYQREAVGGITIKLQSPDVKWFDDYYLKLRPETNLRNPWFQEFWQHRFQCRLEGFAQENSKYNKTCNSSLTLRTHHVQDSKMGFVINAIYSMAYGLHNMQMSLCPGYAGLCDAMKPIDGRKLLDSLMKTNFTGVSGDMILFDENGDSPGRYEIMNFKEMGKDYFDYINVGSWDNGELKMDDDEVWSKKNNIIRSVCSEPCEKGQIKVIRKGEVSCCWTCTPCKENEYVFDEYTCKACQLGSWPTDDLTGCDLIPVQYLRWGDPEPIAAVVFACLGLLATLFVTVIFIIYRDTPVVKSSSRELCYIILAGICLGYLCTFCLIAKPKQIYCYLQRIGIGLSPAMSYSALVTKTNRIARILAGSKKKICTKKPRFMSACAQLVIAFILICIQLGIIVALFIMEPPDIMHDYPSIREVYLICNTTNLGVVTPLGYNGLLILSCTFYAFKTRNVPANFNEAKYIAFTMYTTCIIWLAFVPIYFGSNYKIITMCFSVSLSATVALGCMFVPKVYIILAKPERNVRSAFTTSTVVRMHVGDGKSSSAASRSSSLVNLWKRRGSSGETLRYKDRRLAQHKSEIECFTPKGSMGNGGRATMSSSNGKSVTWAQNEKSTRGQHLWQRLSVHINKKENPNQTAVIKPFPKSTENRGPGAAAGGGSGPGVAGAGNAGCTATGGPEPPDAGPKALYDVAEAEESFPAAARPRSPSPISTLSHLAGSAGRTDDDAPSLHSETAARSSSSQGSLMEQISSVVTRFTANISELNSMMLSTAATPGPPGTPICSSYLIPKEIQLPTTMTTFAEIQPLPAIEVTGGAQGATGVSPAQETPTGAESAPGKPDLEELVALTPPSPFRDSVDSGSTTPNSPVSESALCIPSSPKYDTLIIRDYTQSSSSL

[2] = target: T1, Metabotropic glutamate receptor 5 (Rattus norvegicus, UniProt P31424); test: Positive allosteric modulation at rat mGluR5 receptor expressed in HEK293 cells assessed as glutamate-induced calcium fluorescence by Fluo-4/AM dye-based fluorescence assay; format: functional, cell-based; conditions: for pEC50: read-out: EC50; for EC50: hek293
T1 sequence (P31424 whole entry): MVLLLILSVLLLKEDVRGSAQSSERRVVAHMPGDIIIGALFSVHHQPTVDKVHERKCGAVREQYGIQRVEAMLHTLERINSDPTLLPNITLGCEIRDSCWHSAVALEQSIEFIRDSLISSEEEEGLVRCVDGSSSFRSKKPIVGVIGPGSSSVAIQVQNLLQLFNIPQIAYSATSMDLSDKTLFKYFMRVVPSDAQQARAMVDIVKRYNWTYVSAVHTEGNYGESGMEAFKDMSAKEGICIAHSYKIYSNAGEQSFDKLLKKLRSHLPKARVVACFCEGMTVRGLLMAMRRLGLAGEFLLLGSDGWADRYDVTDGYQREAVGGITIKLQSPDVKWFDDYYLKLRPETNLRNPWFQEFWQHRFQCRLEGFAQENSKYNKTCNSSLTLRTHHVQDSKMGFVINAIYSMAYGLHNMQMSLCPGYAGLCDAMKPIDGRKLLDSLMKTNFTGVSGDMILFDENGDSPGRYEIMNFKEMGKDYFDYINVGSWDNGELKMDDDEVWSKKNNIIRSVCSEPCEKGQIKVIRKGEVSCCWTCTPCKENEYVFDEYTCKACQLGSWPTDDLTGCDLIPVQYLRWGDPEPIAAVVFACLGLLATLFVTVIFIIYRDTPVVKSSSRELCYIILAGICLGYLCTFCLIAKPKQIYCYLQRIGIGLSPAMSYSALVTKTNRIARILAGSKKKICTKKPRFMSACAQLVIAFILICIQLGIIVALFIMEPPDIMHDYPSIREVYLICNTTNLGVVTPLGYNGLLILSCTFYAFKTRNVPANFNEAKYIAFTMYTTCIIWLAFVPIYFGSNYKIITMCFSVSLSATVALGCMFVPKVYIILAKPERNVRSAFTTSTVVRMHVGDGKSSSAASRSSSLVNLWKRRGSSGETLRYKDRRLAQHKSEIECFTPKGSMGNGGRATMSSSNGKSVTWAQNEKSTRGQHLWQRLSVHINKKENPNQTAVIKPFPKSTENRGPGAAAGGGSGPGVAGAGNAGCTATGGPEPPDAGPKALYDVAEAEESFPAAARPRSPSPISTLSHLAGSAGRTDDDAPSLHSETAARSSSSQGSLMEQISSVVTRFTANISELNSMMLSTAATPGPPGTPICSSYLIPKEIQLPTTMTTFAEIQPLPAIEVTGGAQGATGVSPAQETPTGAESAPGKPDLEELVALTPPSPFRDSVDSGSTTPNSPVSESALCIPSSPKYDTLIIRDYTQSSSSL

[3] = target: T1, Metabotropic glutamate receptor 5; test: Negative allosteric modulation at rat mGluR5 receptor
[4] = target: Metabotropic glutamate receptor 8 (Rattus norvegicus) (UniProt P70579); test: Potentiation of rat mGluR8 receptor assessed as fold shift in glutamate concentration response curve at 10 uM relative to control
Metabotropic glutamate receptor 8 (Rattus norvegicus), sequence (P70579 whole entry): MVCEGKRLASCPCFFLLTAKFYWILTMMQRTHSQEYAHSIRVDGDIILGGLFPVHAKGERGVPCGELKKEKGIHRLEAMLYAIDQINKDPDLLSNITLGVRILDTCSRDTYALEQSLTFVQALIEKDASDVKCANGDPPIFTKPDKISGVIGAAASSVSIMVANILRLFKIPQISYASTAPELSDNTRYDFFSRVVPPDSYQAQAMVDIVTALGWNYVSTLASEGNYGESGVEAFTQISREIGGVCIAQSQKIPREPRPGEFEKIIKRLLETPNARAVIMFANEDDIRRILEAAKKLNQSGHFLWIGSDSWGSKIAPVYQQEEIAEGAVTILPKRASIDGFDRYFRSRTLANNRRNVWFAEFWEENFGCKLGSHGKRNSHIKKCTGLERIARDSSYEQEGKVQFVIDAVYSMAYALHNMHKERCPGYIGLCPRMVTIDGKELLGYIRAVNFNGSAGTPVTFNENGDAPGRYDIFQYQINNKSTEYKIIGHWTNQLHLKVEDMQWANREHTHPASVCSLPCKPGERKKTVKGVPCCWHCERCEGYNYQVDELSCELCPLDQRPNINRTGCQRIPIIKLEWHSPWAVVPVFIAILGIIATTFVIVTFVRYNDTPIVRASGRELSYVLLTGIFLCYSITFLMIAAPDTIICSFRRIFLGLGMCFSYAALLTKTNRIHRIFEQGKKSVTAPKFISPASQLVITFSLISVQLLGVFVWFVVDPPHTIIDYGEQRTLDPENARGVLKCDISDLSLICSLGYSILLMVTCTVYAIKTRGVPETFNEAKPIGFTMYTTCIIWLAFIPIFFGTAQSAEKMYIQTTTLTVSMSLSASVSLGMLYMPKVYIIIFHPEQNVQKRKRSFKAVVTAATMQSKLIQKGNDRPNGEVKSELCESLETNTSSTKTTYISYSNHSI

[5] = target: Metabotropic glutamate receptor 5 (Rattus norvegicus) (UniProt P31424); test: Positive allosteric modulation at mGluR5 in […] cells at 30 uM by Fluo-4/AM dye-based fluorescence assay; format: cell-based
[6] = Aqueous solubility of the compound in 0.01 N HCl buffer at pH 2 by HPLC; format: physicochemical
[7] = target: Metabotropic glutamate receptor 5 (Rattus norvegicus) (UniProt P31424); test: Displacement of [3H]3-methoxy-PEPy from rat mGluR5 receptor allosteric binding site at 30 uM
Summary of the method: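 Radioligand binding uses [3H]3-methoxy-PEPy at the mGluR5 allosteric site. Displacement is read at the highest compound concentration tested, 30 μM.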

[8] = target: Metabotropic glutamate receptor 4 (Rattus norvegicus) (UniProt P31423); test: Potentiation of rat mGluR4 receptor assessed as fold shift in glutamate concentration response curve at 10 uM relative to control
[9] = target: Metabotropic glutamate receptor 7 (Rattus norvegicus) (UniProt P35400); test: Potentiation of rat mGluR7 receptor assessed as fold shift in glutamate concentration response curve at 10 uM relative to control
Metabotropic glutamate receptor 7 (Rattus norvegicus), sequence (P35400 whole entry): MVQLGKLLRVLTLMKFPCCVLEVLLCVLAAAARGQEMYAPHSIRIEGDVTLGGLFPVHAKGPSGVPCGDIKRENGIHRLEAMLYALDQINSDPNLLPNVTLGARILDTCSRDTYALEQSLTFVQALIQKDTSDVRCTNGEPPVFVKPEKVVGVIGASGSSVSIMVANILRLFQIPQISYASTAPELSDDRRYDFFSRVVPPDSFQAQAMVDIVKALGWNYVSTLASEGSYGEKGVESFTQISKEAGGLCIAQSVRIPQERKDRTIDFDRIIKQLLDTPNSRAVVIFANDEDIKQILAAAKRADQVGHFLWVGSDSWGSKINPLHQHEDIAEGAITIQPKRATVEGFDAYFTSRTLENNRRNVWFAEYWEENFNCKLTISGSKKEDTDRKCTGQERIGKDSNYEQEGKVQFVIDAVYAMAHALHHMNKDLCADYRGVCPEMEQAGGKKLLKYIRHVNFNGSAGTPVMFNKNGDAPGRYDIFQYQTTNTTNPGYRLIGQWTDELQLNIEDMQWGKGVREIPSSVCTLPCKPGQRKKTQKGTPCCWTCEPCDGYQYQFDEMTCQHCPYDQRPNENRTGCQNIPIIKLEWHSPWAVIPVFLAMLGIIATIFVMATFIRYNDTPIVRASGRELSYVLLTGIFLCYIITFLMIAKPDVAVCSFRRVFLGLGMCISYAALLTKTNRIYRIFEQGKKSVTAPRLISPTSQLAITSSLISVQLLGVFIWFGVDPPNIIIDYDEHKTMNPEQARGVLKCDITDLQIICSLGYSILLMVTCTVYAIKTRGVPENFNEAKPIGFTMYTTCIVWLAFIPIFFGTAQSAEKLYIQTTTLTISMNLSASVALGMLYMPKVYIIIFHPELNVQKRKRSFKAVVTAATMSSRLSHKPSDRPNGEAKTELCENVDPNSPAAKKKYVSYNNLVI

[10] = target: Metabotropic glutamate receptor 5 (Rattus norvegicus) (UniProt P31424); test: Potentiation of rat mGluR5 receptor assessed as fold shift in glutamate concentration response curve at 10 uM relative to control
[11] = target: Metabotropic glutamate receptor 6 (Rattus norvegicus) (UniProt P35349); test: Potentiation of rat mGluR6 receptor assessed as fold shift in glutamate concentration response curve at 10 uM relative to control
Metabotropic glutamate receptor 6 (Rattus norvegicus), sequence (P35349 whole entry): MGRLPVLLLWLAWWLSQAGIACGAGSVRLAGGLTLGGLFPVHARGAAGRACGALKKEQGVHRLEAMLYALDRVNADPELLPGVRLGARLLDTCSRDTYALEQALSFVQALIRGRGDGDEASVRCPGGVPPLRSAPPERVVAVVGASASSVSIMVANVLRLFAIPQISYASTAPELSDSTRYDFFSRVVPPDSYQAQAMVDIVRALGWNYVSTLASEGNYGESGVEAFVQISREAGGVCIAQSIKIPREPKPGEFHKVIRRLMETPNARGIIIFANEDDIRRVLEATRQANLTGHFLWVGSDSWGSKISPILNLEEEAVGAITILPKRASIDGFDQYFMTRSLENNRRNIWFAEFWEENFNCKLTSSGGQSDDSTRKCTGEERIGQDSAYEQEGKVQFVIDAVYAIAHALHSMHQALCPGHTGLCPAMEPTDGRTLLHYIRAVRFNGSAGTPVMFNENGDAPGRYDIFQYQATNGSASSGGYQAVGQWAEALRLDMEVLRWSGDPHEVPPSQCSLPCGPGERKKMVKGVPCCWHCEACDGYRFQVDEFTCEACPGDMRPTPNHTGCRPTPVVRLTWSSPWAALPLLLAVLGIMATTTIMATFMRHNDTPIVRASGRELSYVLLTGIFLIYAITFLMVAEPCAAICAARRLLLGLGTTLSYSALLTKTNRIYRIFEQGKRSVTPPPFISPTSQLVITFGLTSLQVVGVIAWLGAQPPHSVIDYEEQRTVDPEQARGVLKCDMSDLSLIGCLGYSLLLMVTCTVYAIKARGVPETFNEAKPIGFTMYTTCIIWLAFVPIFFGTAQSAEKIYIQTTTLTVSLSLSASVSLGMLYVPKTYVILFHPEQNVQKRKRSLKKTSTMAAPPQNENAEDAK

[12] = Aqueous solubility of the compound in 0.2M sodium phosphate buffer at pH 7.4 by HPLC; format: physicochemical
[13] = target: Metabotropic glutamate receptor 3 (Rattus norvegicus) (UniProt P31422); test: Potentiation of rat mGluR3 receptor assessed as fold shift in glutamate concentration response curve at 10 uM relative to control
[14] = Metabolic stability in human liver microsome assessed as compound remaining after 60 mins by LC-MS-MS; format: ADME; conditions: liver microsomes, read-out: Stability
[15] = tested on: Rattus norvegicus; test: Reversal of amphetamine-induced hyperlocomotion in Sprague-Dawley rat at 56.6 mg/kg, ip administered 30 mins before amphetamine challenge measured for 60 mins; format: functional, organism-based; parameters: dose 56.6 mg/kg
Summary of the method: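 Rats get vehicle or 56.6 mg/kg compound ip in 20% HP β-cyclodextrin 30 min before 1 mg/kg sc amphetamine, given at 60 min. Ambulations (beam breaks per 5 min interval) are counted for a further 60 min. Groups are 12−14 rats, shown as mean ± SEM, compared with the vehicle + amphetamine group by Dunnett's test.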

[16] = target: Metabotropic glutamate receptor 2 (Rattus norvegicus) (UniProt P31421); test: Potentiation of rat mGluR2 receptor assessed as fold shift in glutamate concentration response curve at 10 uM relative to control
[17] = target: Metabotropic glutamate receptor 1 (Rattus norvegicus) (UniProt P23385); test: Potentiation of rat mGluR1 receptor assessed as fold shift in glutamate concentration response curve at 10 uM relative to control
[18] = tested on: Plasma; test: Plasma protein binding in human after 4 hrs by LC-MS-MS; format: ADME, cell-free
[19] = target: Metabotropic glutamate receptor 5 (Rattus norvegicus) (UniProt P31424); test: Potentiation of rat mGluR5 expressed in HEK293 cells assessed as glutamate-induced calcium fluorescence at 10 uM by Fluo-4/AM dye-based fluorescence assay; format: functional, cell-based
[20] = tested on: Plasma; test: Plasma protein binding in Sprague-Dawley rat after 4 hrs by LC-MS-MS; format: ADME, cell-free
[21] = Aqueous solubility of the compound in 0.1 M citrate buffer at pH 4 by HPLC; format: physicochemical
[22] = Passive transcellular permeability of the compound by PAMPA; format: ADME; conditions: read-out: permeability
[23] = Metabolic stability in Sprague-Dawley rat liver microsome assessed as compound remaining after 60 mins by LC-MS-MS; format: ADME; conditions: liver microsomes, read-out: Stability

Compound: O=C(COCc1ccccc1)N1CCN(c2ncccn2)CC1
EC50 [2]: Not Active

Compound: O=C(N1CCN(c2ccccn2)CC1)C12CC3CC(CC(C3)C1)C2
pIC50 [3]: 6.00

Compound: N#Cc1cccnc1N1CCN(C(=O)COCc2ccccc2)CC1
Activity [1]: 33%
pEC50 [2]: < 5.00

Compound: COC(=O)c1ccccc1N1CCN(C(=O)COCc2ccccc2)CC1
Activity [1]: 51%
pEC50 [2]: < 5.00

Compound: O=C(COCc1ccccc1)N1CCN(c2cccnc2)CC1
EC50 [2]: Not Active

Compound: O=C(COCc1ccccc1)N1CCN(c2ncccc2C(F)(F)F)CC1
Activity [1]: 70%
pEC50 [2]: 5.37

Second part, led by results:

Activity [1]: 86%
pEC50 [2]: 5.04
Compound: COc1ccccc1N1CCN(C(=O)COCc2ccccc2)CC1

Activity [1]: 66%
pEC50 [2]: < 5.00
Compound: O=C(COCc1ccccc1)N1CCN(c2nc3ccccc3s2)CC1

Activity [1]: 81%
pEC50 [2]: 5.74
Compound: O=C(COCc1ccccc1)N1CCN(c2ccccc2[N+](=O)[O-])CC1

Activity [1]: 30%
pEC50 [2]: < 5.00
Compound: O=C(COCc1ccccc1)N1CCN(c2nccs2)CC1

Activity [1]: 90%
pEC50 [2]: 6.09
Compound: O=C(COCc1ccccc1)N1CCN(c2ccccc2Cl)CC1

Activity [1]: 86%
pEC50 [2]: 5.27
Compound: O=C(COCc1ccccc1)N1CCN(c2ccccn2)CC1

Activity [4]: inactive
Activity [5]: < 10%
solubility [6]: > 80 µM
Activity [7]: inactive
Activity [8]: inactive
Activity [9]: inactive
fold change (FC) [10]: 12
Activity [11]: inactive
solubility [12]: > 80 µM
Activity [13]: inactive
remaining at 1 h [14]: < 5%
Activity [1]: 78%
Activity [16]: inactive
Activity [17]: inactive
PPB [18]: 94%
Activity [19]: Active
pEC50 [2]: 5.80
PPB [20]: 90%
solubility [21]: > 80 µM
Papp [22]: 2.2 ×10⁻⁶ cm/s
remaining at 1 h [23]: < 5%
Compound: N#Cc1ccccc1N1CCN(C(=O)COCc2ccccc2)CC1
Activity [15]: Active
